Measurements taken from ChEMBL document CHEMBL1123892, “Renin inhibitors based on novel dipeptide analogues. Incorporation of the dehydrohydroxyethylene isostere at the scissile bond” (J Med Chem, 1987).

Key:
Renin = target: T1, Renin (Homo sapiens, UniProt P00797); experiment: Inhibition of human renin
T1 sequence (P00797 whole entry): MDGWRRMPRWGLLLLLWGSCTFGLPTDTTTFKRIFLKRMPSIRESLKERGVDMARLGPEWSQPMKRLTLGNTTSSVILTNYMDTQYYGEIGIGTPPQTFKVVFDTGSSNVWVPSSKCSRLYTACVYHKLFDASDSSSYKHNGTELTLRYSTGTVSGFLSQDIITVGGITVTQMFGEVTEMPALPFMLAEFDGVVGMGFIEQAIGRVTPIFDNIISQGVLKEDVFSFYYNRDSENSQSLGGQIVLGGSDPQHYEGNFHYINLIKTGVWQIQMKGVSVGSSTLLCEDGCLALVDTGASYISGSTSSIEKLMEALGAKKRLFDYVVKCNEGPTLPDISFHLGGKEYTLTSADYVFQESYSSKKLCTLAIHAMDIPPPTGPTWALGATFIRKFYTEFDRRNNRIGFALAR
Summary of the method: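 Purified human renal renin, 0.24 mGu, with pure human angiotensinogen (0.21 μM) at 37 °C in 0.135 M maleate pH 6.0 containing 3 mM EDTA, 1.4 mM PMSF, 0.44% BSA and 1% DMSO (final). At least three inhibitor concentrations bracketing the IC50 preincubated with enzyme 5 min, then 10.0 min reaction stopped by freezing. Angiotensin I read by RIA; IC50 by regression of percent inhibition.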

Renin (Homo sapiens) [1] = target: T2, Renin (Homo sapiens) (UniProt P00797); experiment: Compound was evaluated for percent inhibition of renin at a concentration of 1E-8M at 5 min pre-incubation time
T2 sequence (whole entry): T1 sequence (P00797 whole entry)
Summary of the method: (§1)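 Purified human renal renin with pure human angiotensinogen (0.21 μM final) in 0.135 M maleate buffer pH 6.0, 3 mM EDTA, 1.4 mM PMSF, 0.44% BSA, 1% DMSO. Inhibitor at one fixed concentration, preincubated with renin 5 or 60 min at 37 °C before substrate addition. Reaction then ran 10.0 min, stopped by freezing. Angiotensin I measured by radioimmunoassay; percent inhibition reported.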

Renin (Homo sapiens) [2] = target: T2, Renin (Homo sapiens); experiment: Compound was evaluated for percent inhibition of renin at a concentration of 1E-8M at 60 min pre-incubation time; summary of the method: as §1
Renin (Homo sapiens) [3] = target: T2, Renin (Homo sapiens); experiment: Compound was evaluated for percent inhibition of renin at a concentration of 4E-7M at 5 min pre-incubation time; summary of the method: as §1
Renin (Homo sapiens) [4] = target: T2, Renin (Homo sapiens); experiment: Compound was evaluated for percent inhibition of renin at a concentration of 4E-7M at 60 min pre-incubation time; summary of the method: as §1
Renin (Homo sapiens) [5] = target: T2, Renin (Homo sapiens); experiment: Compound was evaluated for percent inhibition of renin at a concentration of 2.5*10e-8 M at 5 min pre-incubation time; summary of the method: as §1
Renin (Homo sapiens) [6] = target: T2, Renin (Homo sapiens); experiment: Compound was evaluated for percent inhibition of renin at a concentration of 2.5*10e-8 M at 60 min preincubation time; summary of the method: as §1
Renin (Homo sapiens) [7] = target: T2, Renin (Homo sapiens); experiment: Compound was evaluated for percent inhibition of renin at a concentration of 5e-8M at 5 min pre-incubation time; summary of the method: as §1
Renin (Homo sapiens) [8] = target: T2, Renin (Homo sapiens); experiment: Compound was evaluated for percent inhibition of renin at a concentration of 5e-8M at 60 min pre-incubation time; summary of the method: as §1
Renin (Homo sapiens) [9] = target: T2, Renin (Homo sapiens); experiment: Compound was evaluated for percent inhibition of renin at a concentration of 5E-8 M at 5 min pre-incubation time; summary of the method: as §1
Renin (Homo sapiens) [10] = target: T2, Renin (Homo sapiens); experiment: Compound was evaluated for percent inhibition of renin at a concentration of 5E-8 M at 60 min pre-incubation time; summary of the method: as §1

Row | IC50 (Renin) | SMILES | also measured
1 | 150 nM | C=C(C[C@H](O)[C@H](CC1CCCCC1)NC(=O)[C@H](C)NC(=O)[C@H](Cc1ccccc1)NC(=O)OC(C)(C)C)C(=O)NCCc1ccccc1 | –
2 | 4 nM | C=C(C[C@H](O)[C@H](CC1CCCCC1)NC(=O)[C@H](CC(C)C)NC(=O)[C@H](Cc1ccccc1)NC(=O)OC(C)(C)C)C(=O)NCCC(C)C | –
3 | 5.5 nM | CC(C)CCNC(=O)[C@@](C)(O)C[C@H](O)[C@H](CC1CCCCC1)NC(=O)[C@H](Cc1c[nH]cn1)NC(=O)[C@H](Cc1ccccc1)NC(=O)OC(C)(C)C | –
4 | 10 nM | C=C(C[C@H](O)[C@H](CC1CCCCC1)NC(=O)[C@H](C)NC(=O)[C@H](Cc1ccccc1)NC(=O)OC(C)(C)C)C(=O)NCCC(C)C | inhibition (Renin (Homo sapiens) [1]): 38%; inhibition (Renin (Homo sapiens) [2]): 31%
5 | 10 nM | C=C(C[C@H](O)[C@H](CC1CCCCC1)NC(=O)[C@H](C)NC(=O)[C@H](Cc1ccccc1)NC(=O)OC(C)(C)C)C(=O)NCC(C)C | –
6 | 1.5 nM | C=C(C[C@H](O)[C@H](CC1CCCCC1)NC(=O)[C@H](Cc1c[nH]cn1)NC(=O)[C@H](Cc1ccccc1)NC(=O)OC(C)(C)C)C(=O)NCCC(C)C | –
7 | 3 nM | C=C(C[C@H](O)[C@H](CC1CCCCC1)NC(=O)[C@H](Cc1c[nH]cn1)NC(=O)[C@H](Cc1ccccc1)NC(=O)OCC)C(=O)NCCC(C)C | –
8 | 2000 nM | C=C(C[C@H](O)[C@H](CC1CCCCC1)NC(=O)[C@H](Cc1c[nH]cn1)NC(=O)[C@H](CO)NC(=O)OC(C)(C)C)C(=O)NCCC(C)C | –
9 | 1 nM | CC(C)CNC(=O)[C@](O)(CN=[N+]=[N-])C[C@H](O)[C@H](CC1CCCCC1)NC(=O)[C@H](Cc1cnc[nH]1)NC(=O)[C@H](Cc1ccccc1)NC(=O)OC(C)(C)C | –
10 | 400 nM | C=C(C[C@H](O)[C@H](CC(C)C)NC(=O)[C@H](C)NC(=O)[C@H](Cc1ccccc1)NC(=O)OC(C)(C)C)C(=O)NCC(C)C | inhibition (Renin (Homo sapiens) [3]): 48%; inhibition (Renin (Homo sapiens) [4]): 43%
11 | 4 nM | C=C(C[C@H](O)[C@H](CC1CCCCC1)NC(=O)[C@H](Cc1c[nH]cn1)NC(=O)[C@H](Cc1ccccc1)NC(C)=O)C(=O)NCCC(C)C | –
12 | 5 nM | C=C(C[C@H](O)[C@H](CC1CCCCC1)NC(=O)[C@H](CC(C)C)NC(=O)[C@H](Cc1ccccc1)NC(=O)OCC)C(=O)NCC(C)C | –
13 | 100 nM | C=C(C[C@H](O)[C@H](CC1CCCCC1)NC(=O)C(Cc1c[nH]cn1)NC(=O)C(C)(O)c1ccccc1)C(=O)NCCC(C)C (stereo partly drawn) | –
14 | 25 nM | CC(C)CCNC(=O)C1(C[C@H](O)[C@H](CC2CCCCC2)NC(=O)[C@H](C)NC(=O)[C@H](Cc2ccccc2)NC(=O)OC(C)(C)C)CO1 (stereo partly drawn) | inhibition (Renin (Homo sapiens) [5]): 66%; inhibition (Renin (Homo sapiens) [6]): 61%
15 | 20 nM | CC(C)CNC(=O)[C@@](O)(CCl)C[C@H](O)[C@H](CC1CCCCC1)NC(=O)[C@H](Cc1c[nH]cn1)NC(=O)[C@H](Cc1ccccc1)NC(=O)OC(C)(C)C | –
16 | 35 nM | CC(C)CNC(=O)[C@@](O)(CN)C[C@H](O)[C@H](CC1CCCCC1)NC(=O)[C@H](Cc1cnc[nH]1)NC(=O)[C@H](Cc1ccccc1)NC(=O)OC(C)(C)C | –
17 | 15 nM | CC(C)CNC(=O)[C@](O)(CN)C[C@H](O)[C@H](CC1CCCCC1)NC(=O)[C@H](Cc1c[nH]cn1)NC(=O)[C@H](Cc1ccccc1)NC(=O)OC(C)(C)C | –

Row | IC50 (Renin) | SMILES | also measured
18 | 200 nM | C=C(C[C@H](O)[C@H](CC(C)C)NC(=O)[C@H](C)NC(=O)[C@H](Cc1ccccc1)NC(=O)OC(C)(C)C)C(=O)NCCC(C)C | –
19 | 6000 nM | C=C(C[C@H](O)[C@H](CC(C)C)NC(=O)[C@H](C)NC(=O)[C@H](Cc1ccccc1)NC(=O)OC(C)(C)C)C(=O)N[C@H](O)CC(C)C | –
20 | 20 nM | CC(C)CNC(=O)[C@@](O)(CN=[N+]=[N-])C[C@H](O)[C@H](CC1CCCCC1)NC(=O)[C@H](Cc1cnc[nH]1)NC(=O)[C@H](Cc1ccccc1)NC(=O)OC(C)(C)C | –
21 | 50 nM | CC(C)CCNC(=O)[C@](C)(O)C[C@H](O)[C@H](CC1CCCCC1)NC(=O)[C@H](Cc1c[nH]cn1)NC(=O)[C@H](Cc1ccccc1)NC(=O)OC(C)(C)C | –
22 | 0.8 nM | CC(C)CNC(=O)[C@](O)(CCl)C[C@H](O)[C@H](CC1CCCCC1)NC(=O)[C@H](Cc1cnc[nH]1)NC(=O)[C@H](Cc1ccccc1)NC(=O)OC(C)(C)C | –
23 | 40 nM | CNC(=O)C1(C[C@H](O)[C@H](CC2CCCCC2)NC(=O)[C@H](C)NC(=O)[C@H](Cc2ccccc2)NC(=O)OC(C)(C)C)CO1 (stereo partly drawn) | –
24 | 50 nM | C=C(C[C@H](O)[C@H](CC1CCCCC1)NC(=O)[C@H](C)NC(=O)[C@H](Cc1ccccc1)NC(=O)OC(C)(C)C)C(=O)NC | inhibition (Renin (Homo sapiens) [7]): 44%; inhibition (Renin (Homo sapiens) [8]): 37%
25 | 5 nM | C=C(C[C@H](O)[C@H](CC1CCCCC1)NC(=O)[C@H](Cc1c[nH]cn1)NC(=O)[C@H](Cc1ccccc1)NC(=O)OC(C)(C)C)C(=O)NCC(C)(C)CN(C)C | –
26 | 2 nM | C=C(C[C@H](O)[C@H](CC1CCCCC1)NC(=O)[C@H](Cc1c[nH]cn1)NC(=O)[C@H](Cc1ccccc1)NC(=O)OC(C)(C)C)C(=O)NCC(C)C | –
27 | 10 nM | C=C(C[C@H](O)[C@H](CC1CCCCC1)NC(=O)[C@H](CC(C)C)NC(=O)[C@H](Cc1ccccc1)NC(=O)OCC)C(=O)NCC(C)(C)CN(C)C | –
28 | 25 nM | C=C(C[C@H](O)[C@H](CC1CCCCC1)NC(=O)[C@H](C)NC(=O)[C@H](Cc1ccccc1)NC(=O)OC(C)(C)C)C(=O)NCC(C)(C)CN(C)C | –
29 | 50 nM | C=C(C[C@H](O)[C@H](CC1CCCCC1)NC(=O)[C@H](C)NC(=O)[C@H](Cc1ccccc1)NC(=O)OC(C)(C)C)C(=O)NCC1CCCCC1 | inhibition (Renin (Homo sapiens) [9]): 49%; inhibition (Renin (Homo sapiens) [10]): 53%
30 | 2 nM | C=C(C[C@H](O)[C@H](CC1CCCCC1)NC(=O)[C@H](Cc1c[nH]cn1)NC(=O)[C@H](Cc1ccccc1)NC(=O)CC(C)(C)C)C(=O)NC | –
31 | 400 nM | C=C(C[C@H](O)[C@H](CC1CCCCC1)NC(=O)[C@H](C)NC(=O)[C@H](Cc1ccccc1)NC(=O)OC(C)(C)C)C(=O)NCCN(C)C | –
32 | 30 nM | CC(C)CNC(=O)[C@](O)(CC(C)C)C[C@H](O)[C@H](CC1CCCCC1)NC(=O)[C@H](Cc1c[nH]cn1)NC(=O)[C@H](Cc1ccccc1)NC(=O)OC(C)(C)C | –
33 | 8.5 nM | C=C(C[C@H](O)[C@H](CC1CCCCC1)NC(=O)[C@H](Cc1ccccc1)NC(=O)[C@H](Cc1ccccc1)NC(=O)OC(C)(C)C)C(=O)NCC(C)(C)CN(C)C | –
